From ChEMBL document CHEMBL4028851, “Discovery of Potent Small-Molecule Inhibitors of Ubiquitin-Conjugating Enzyme UbcH5c from α-Santonin Derivatives” (J Med Chem, 2017) come the findings set out here.

A short description of data set [1]: Half life in Sprague-Dawley rat at 1 mg/kg, iv by LC-MS/MS analysis. In kind it is ADME, organism-based. The conditions noted are these: in vivo. A digest of the protocol: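 Male Sprague-Dawley rats (about 200‒220 g; n = 6) were fasted overnight and given a single 1 mg/kg iv dose in DMSO:castor oil:saline (3:3:94). Blood was sampled from the orbital artery into heparin tubes. Plasma was analysed by LC/MS/MS (ESI, MRM), and parameters came from noncompartmental analysis. Values are mean ± SD.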

The target in data set [2] is T1, Ubiquitin-conjugating enzyme E2 C (Homo sapiens) (UniProt O00762).
T1 sequence (whole entry): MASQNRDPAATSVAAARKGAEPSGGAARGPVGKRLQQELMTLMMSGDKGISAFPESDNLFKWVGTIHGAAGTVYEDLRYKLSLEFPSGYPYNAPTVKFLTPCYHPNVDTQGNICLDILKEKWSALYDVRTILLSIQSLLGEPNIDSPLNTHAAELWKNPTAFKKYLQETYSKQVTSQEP
In words: Inhibition of UbcH10 (unknown origin) at 2.5 to 10 uM preincubated for 15 mins followed by E1, Ub and ATP addition measured after 40 mins by Western blot analysis.

Data set [3] has as its target Ubiquitin-conjugating enzyme E2 D3 (Mus musculus) (UniProt P61079). In words: Inhibition of UbcH5c in mouse b.End3 cells assessed as decrease in TNF-alpha-mediated p65 phosphorylation preincubated for 2 hrs followed by TNF-alpha stimulation for 20 mins by Western blot analysis. In kind it is cell-based. Put shortly:
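bEnd.3 cells (DMEM, 10% FBS) were pretreated with compound at 2.5, 5 or 10 µM for 2 h, then stimulated with 20 ng/mL TNF-α (15 min in the methods, 20 min in the legend). Lysates were run on 10% SDS-PAGE and immunoblotted for phospho-IκBα, IκBα, phospho-p65 and p65, with GAPDH as loading control.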
A general note: Immunoblotting shows a protein as a band on a membrane.

The nature of data set [4]: Tmax in Sprague-Dawley rat at 5 mg/kg, po via gavage by LC-MS/MS analysis. In kind it is ADME, organism-based. To be noted: in vivo. Put shortly:
(§1)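 Male Sprague-Dawley rats (about 200‒220 g; n = 6) were fasted overnight and gavaged with 5 mg/kg as a suspension in 0.5% methylcellulose. Blood was taken from the orbital artery at 0.083–24 h into heparin tubes. Plasma was quantified by LC/MS/MS (ESI, MRM), with noncompartmental analysis. Bioavailability was referenced to a 1 mg/kg iv dose. Values are mean ± SD.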

Data set [5] can be described thus: Cmax in Sprague-Dawley rat at 5 mg/kg, po via gavage by LC-MS/MS analysis. The arrangement: dose 5 mg/kg, route oral. The conditions noted are these: in vivo. In kind it is ADME, organism-based. A digest of the protocol: as §1
The nature of data set [6]: Half life in Sprague-Dawley rat at 5 mg/kg, po via gavage by LC-MS/MS analysis. The format is ADME, organism-based. The conditions noted are these: in vivo. Put shortly: as §1
A short description of data set [7]: Oral bioavailability in Sprague-Dawley rat at 5 mg/kg via gavage by LC-MS/MS analysis. The format is ADME, organism-based. To be noted: in vivo. Put shortly: as §1
Data set [8] relates to Rattus norvegicus. In words: Antiarthritic activity in Wistar rat Freund's adjuvant-induced arthritis model assessed as protection against body weight loss at 5 to 20 mg/kg, po qd administered on day 10 to 20 postimmunization measured every 2 to 3 days during compound dosing. In kind it is functional, organism-based. Put shortly: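 Adjuvant arthritis was induced by intradermal CFA (0.1 mL) into the base of the left hind paw (day 0), with a boost 10 days later. Rats were dosed orally once daily at 5 or 20 mg/kg from day 10 to day 20, with 10 rats per group. Vehicle controls received 0.3% sodium carboxymethylcellulose. Two blinded observers scored the animals every 2 or 3 days. Data are mean ± S.E.M.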

Data set [9] can be described thus: in vitro. The conditions noted are these: human, HEK-293T cells.

The structures appear in SMILES notation. Activity calls are given as the source filed them. No cut-off for these calls is given here. Where only a bound is given, the exact number is not on record here.

Usually half-life stands for how long it takes for the measured level to halve. A word on the Tmax: it is the time from dosing to the highest level. As a reminder, the Cmax is the peak of the concentration-time curve. One may read the bioavailability as the share of a dose that reaches the circulation, judged against a reference dose that is usually intravenous. Read a high bioavailability as good availability.

Chain of Ubiquitin-conjugating enzyme E2 D3 (Mus musculus) (P61079 whole entry, looked up): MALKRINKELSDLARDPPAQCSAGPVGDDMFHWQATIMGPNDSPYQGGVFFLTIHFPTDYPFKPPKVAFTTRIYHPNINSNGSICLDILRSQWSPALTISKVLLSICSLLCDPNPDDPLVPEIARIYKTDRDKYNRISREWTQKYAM

In the case of `C=C1C(=O)O[C@H]2c3c(C)c(OCc4ccccc4Br)cc(C)c3CC[C@@H]12`, the results for the half-life in data set [1] and in data set [6] were 1.76 h and 2.86 h, respectively. Besides, the inhibition entry in data set [2] is “Active”. Also, the inhibition result in data set [3] was “Dose-dependent effect”. Besides, in data set [4], the time of peak concentration (Tmax) amounted to 3.83 h. Besides, the highest level in data set [5] (Cmax) was 42.2 ng/mL. Besides, the bioavailability in data set [7] was determined as 16.8%. For the same compound, the outcome in [8] was inactive. The cytotoxicity at 5 µM in data set [9] is < 20%.
